The source of these data is ChEMBL document CHEMBL1141149, “Novel fluorinated prodrugs for activation by carboxypeptidase G2 showing good in vivo antitumor activity in gene-directed enzyme prodrug therapy” (J Med Chem, 2005).

A short description of data set [1]: Cytotoxicity aganist MDA MB361 cell line MDA MB 361 expressing carboxypeptidase G2 done for 1 hr with compound dissolved in DMSO. As to conditions: Homo sapiens, MDA-MB-361, 1 h. In kind it is functional, cell-based. In short, it runs like this: (§1)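 Stably transfected MDA MB 361 lines (β-gal, cytoplasmic CPG2, or surface-tethered stCPG2(Q)3) in DMEM/10% FBS, confluent 6-well monolayers. Prodrug series 1 h, then equal concentration fresh solution added, 20 h more. Cells reseeded 2×10^3/well, grown 5 days; SRB staining, A540. IC50 by four-parameter logistic fit of % control growth.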

Data set [2] is described as follows: Half life period was determined. It is filed as ADME. Conditions: rat. Summed up: (§2)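 Compounds diluted from 10 mM DMSO stocks to 100 μM final in CPG2 assay buffer (100 mM Tris-HCl pH 7.3, 260 μM ZnCl2), no enzyme. Remaining parent measured over time by repeat isocratic reverse-phase HPLC injections (10 mM ammonium acetate pH 5.0/methanol), UV at λmax. Half-life from one-phase exponential decay fit (max 1, min 0).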

A short description of data set [3]: Ratio of IC50 of LacZ cell line to CPG2-expressing cell line. In kind it is functional, Homo sapiens. In short, it runs like this: (§3)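 Selectivity ratio: IC50 in β-gal (LacZ) control MDA MB 361 cells divided by IC50 in CPG2- or stCPG2(Q)3-expressing cells, both from 1 h + 20 h exposure, 5-day regrowth SRB assay.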
Data set [4] is described as follows: Ratio of IC50 of LacZ cell line to stCPG2(Q)3-expressing cell line. It is filed as functional, Homo sapiens. Summed up: as §3
Data set [5] in a line: Cytotoxicity against MDA MB361 cell line MDA MB 361 expressing beta-galactosidase done for 1 h with compound dissolved in DMSO. It is filed as functional, cell-based. Conditions: Homo sapiens, MDA-MB-361, 1 h. In short, it runs like this:
as §1

A short description of data set [6]: Cytotoxicity aganist MDA MB361 cell line MDA MB 361 expressing stCPG2(Q)3 done for 1 hr with compound dissolved in DMSO. As to conditions: Homo sapiens, MDA-MB-361, 1 h. It is filed as functional, cell-based. Summed up:
as §1

The nature of data set [7]: Chemical half life period as substrates of CPG2 was determined. In kind it is ADME. In short, it runs like this: as §2
Data set [8] concerns the target T1, Carboxypeptidase G2 (Pseudomonas aeruginosa (strain ATCC 15692 / PAO1 / 1C / PRS 101 / LMG12228)) (UniProt Q9I056).
T1 sequence (whole entry): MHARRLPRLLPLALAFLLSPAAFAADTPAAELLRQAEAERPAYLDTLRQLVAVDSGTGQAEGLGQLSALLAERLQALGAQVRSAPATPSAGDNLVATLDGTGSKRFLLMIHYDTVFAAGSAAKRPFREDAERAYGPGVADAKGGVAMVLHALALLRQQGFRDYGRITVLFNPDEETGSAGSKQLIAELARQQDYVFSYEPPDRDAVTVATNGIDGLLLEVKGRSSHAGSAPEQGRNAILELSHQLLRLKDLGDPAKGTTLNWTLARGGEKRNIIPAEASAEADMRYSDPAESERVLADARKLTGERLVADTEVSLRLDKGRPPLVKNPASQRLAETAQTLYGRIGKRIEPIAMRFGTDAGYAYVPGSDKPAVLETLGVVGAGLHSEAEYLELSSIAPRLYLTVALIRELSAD
Kind of data set: Kcat against carboxypeptidase G2 in inhibitory kinetic assay. In short, it runs like this: (§4)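 Prodrug 0.2–50 μM (25 concentrations) in CPG2 assay buffer (100 mM Tris-HCl pH 7.3, 260 μM ZnCl2) at 37 °C, ±50 mU CPG2. Absorbance change at wavelength of maximal prodrug/drug difference followed 1 min, non-enzymic change subtracted, converted to substrate loss. Km and kcat from Michaelis–Menten nonlinear fit.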

Compound in data set [9]: CS(=O)(=O)OCCN(CCCl)c1ccc(C(=O)N[C@@H](CCC(=O)O)C(=O)O)cc1
Kind of data set: (§5) Km against carboxypeptidase G2 in inhibitory kinetic assay. As to conditions: Pseudomonas. Summed up: as §4

Compound in data set [10]: O=C(O)CC[C@H](NC(=O)c1cc(F)c(N(CCBr)CCBr)c(F)c1)C(=O)O
Described as §5. Conditions: Pseudomonas. Summed up:
as §4

Compound in data set [11]: O=C(O)CC[C@H](NC(=O)c1cc(F)c(N(CCBr)CCBr)c(F)c1F)C(=O)O
The data set is described as §5. Conditions: Pseudomonas. In short, it runs like this: as §4

Compound in data set [12]: O=C(O)CC[C@H](NC(=O)c1cc(F)c(N(CCCl)CCCl)c(F)c1)C(=O)O
Described as §5. As to conditions: Pseudomonas. In short, it runs like this:
as §4

Compound in data set [13]: O=C(O)CC[C@H](NC(=O)c1cc(F)c(N(CCCl)CCCl)c(F)c1F)C(=O)O
The data set is described as §5. As to conditions: Pseudomonas. In short, it runs like this: as §4

Compound in data set [14]: O=C(O)CC[C@H](NC(=O)c1cc(F)c(N(CCI)CCI)c(F)c1)C(=O)O
Described as §5. Conditions: Pseudomonas. Summed up:
as §4

Compound in data set [15]: O=C(O)CC[C@H](NC(=O)c1cc(F)c(N(CCI)CCI)c(F)c1F)C(=O)O
The description is as §5. Conditions: Pseudomonas. In short, it runs like this: as §4

As to `O=C(O)CC[C@H](NC(=O)c1cc(F)c(N(CCBr)CCBr)c(F)c1)C(=O)O`, the IC50 was 53 µM in data set [1], more than 4000 µM in data set [5] and 14 µM in data set [6]. Moreover, the half-life in data set [2] was less than 0.0833 h; in [7], 0.0917 h. Also, the values for the Differential in data set [3] and in data set [4] were more than 75 and more than 280, respectively. In addition, the K cat in data set [8] is 827 1/S.
For the molecule `O=C(O)CC[C@H](NC(=O)c1cc(F)c(N(CCI)CCI)c(F)c1)C(=O)O`, the values for the IC50 in data set [1], in [5] and in [6] were 39 µM, 3300 µM and 26 µM, respectively. In addition, the half-life in [2] is less than 0.0833 h; in [7], 0.15 h. For the same molecule, the Differential is given as 86 in data set [3] and 127 in data set [4]. For the same molecule, in data set [8], the K cat is 1150 1/S.
For `O=C(O)CC[C@H](NC(=O)c1cc(F)c(N(CCBr)CCBr)c(F)c1F)C(=O)O`, the IC50 in data set [1] was 82 µM; in [5], more than 4000 µM; in data set [6] it was 50 µM. The results for the half-life in data set [2] and in data set [7] were 0.15 h and 0.382 h, respectively. Also, the Differential in data set [3] is more than 49; in [4], more than 80. Further, the K cat in data set [8] is 825 1/S.
Take `O=C(O)CC[C@H](NC(=O)c1cc(F)c(N(CCI)CCI)c(F)c1F)C(=O)O`: the IC50 in data set [1] was 671 µM; in data set [5], more than 4000 µM; in data set [6], 173 µM. Besides, the results for the half-life in [2] and in data set [7] were 6 h and 0.622 h, respectively. Moreover, the results for the Differential in data set [3] and in [4] were more than 6 and more than 23, respectively. The K cat in data set [8] was 220 1/S.
As to `O=C(O)CC[C@H](NC(=O)c1cc(F)c(N(CCCl)CCCl)c(F)c1F)C(=O)O`, the half-maximal inhibitory concentration (IC50) is 73 µM in data set [1], more than 4000 µM in data set [5] and 46 µM in data set [6]. Besides, the half-life in data set [2] amounted to 6 h; in data set [7], 21.7 h. For the same molecule, the results for the Differential in data set [3] and in data set [4] were more than 55 and more than 87, respectively. For the same molecule, in [8], the K cat is 1150 1/S.
With `O=C(O)CC[C@H](NC(=O)c1cc(F)c(N(CCCl)CCCl)c(F)c1)C(=O)O`, the figures for the IC50 in data set [1], in data set [5] and in data set [6] were 42 µM, more than 4000 µM and 26 µM, respectively. The half-life stood at 1.5 h in data set [2] and 4.9 h in data set [7]. The Differential in [3] is on record as more than 95; in data set [4] it was more than 150. Moreover, the K cat in data set [8] is 732 1/S.
In the case of `O=C(O)CC[C@H](NC(=O)c1c(F)c(F)c(N(CCI)CCI)c(F)c1F)C(=O)O`, the IC50 in [1], in data set [5] and in data set [6] was more than 4000 µM each time. The half-life in data set [7] worked out at 2 h. In addition, in data set [8], the K cat was 0 1/S.
With `CS(=O)(=O)OCCN(CCCl)c1ccc(C(=O)O)cc1`, the half-life in [7] is 0.5 h.
`O=C(O)CC[C@H](NC(=O)c1c(F)c(F)c(N(CCCl)CCCl)c(F)c1F)C(=O)O`: the IC50 in [1], in data set [5] and in data set [6] was more than 4000 µM throughout. The half-life in [7] came out at 82.3 h. The K cat in data set [8] is 0 1/S.
As to `CS(=O)(=O)OCCN(CCCl)c1ccc(C(=O)N[C@@H](CCC(=O)O)C(=O)O)cc1`, the IC50 in data set [1] came out at 1880 µM; in [5], 3130 µM; in data set [6], 165 µM. Also, the Differential in data set [4] was 19. In addition, the K cat in [8] was 583 1/S.

B1: Carboxypeptidase G2 (Pseudomonas aeruginosa (strain ATCC 15692 / PAO1 / 1C / PRS 101 / LMG12228)), Q9I056 (protein)
chain: MHARRLPRLLPLALAFLLSPAAFAADTPAAELLRQAEAERPAYLDTLRQLVAVDSGTGQAEGLGQLSALLAERLQALGAQVRSAPATPSAGDNLVATLDGTGSKRFLLMIHYDTVFAAGSAAKRPFREDAERAYGPGVADAKGGVAMVLHALALLRQQGFRDYGRITVLFNPDEETGSAGSKQLIAELARQQDYVFSYEPPDRDAVTVATNGIDGLLLEVKGRSSHAGSAPEQGRNAILELSHQLLRLKDLGDPAKGTTLNWTLARGGEKRNIIPAEASAEADMRYSDPAESERVLADARKLTGERLVADTEVSLRLDKGRPPLVKNPASQRLAETAQTLYGRIGKRIEPIAMRFGTDAGYAYVPGSDKPAVLETLGVVGAGLHSEAEYLELSSIAPRLYLTVALIRELSAD
Consider B1, for which the Km came to 3.4 µM in [9]; 1.18 µM in [10]; 1.1 µM in data set [11]; 1.71 µM in data set [12]; 2.6 µM in data set [13]; 1.74 µM in [14]. Further, the Km in [15] was 2.8 µM.
